According to ChEMBL document CHEMBL1122940, “Cyclic guanidines. 17. Novel (N-substituted amino)imidazo[2,1-b]quinazolin-2 ones: water-soluble platelet aggregation inhibitors” (J Med Chem, 1985):

What was measured:
[1] = species: Rattus norvegicus; assay: In vitro inhibition of blood platelet aggregation (ADP) in rats; type: functional
[2] = tested on: Rattus norvegicus; assay: Ex vivo in vitro inhibition of blood platelet aggregation (ADP) in rats at oral dose 10 mg/kg 1 hour before the test; type: functional
[3] = species: Rattus norvegicus; assay: In vitro inhibition of blood platelet aggregation (collagen) in rats; type: functional
[4] = tested on: Rattus norvegicus; assay: Duration of inhibition of blood platelet aggregation in rats (collagen) 3 hr after oral administration at dose 10 mg/kg; type: functional
Summary of the method: (§1)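 Rats got a single oral dose of 10 mg/kg, and controls got vehicle alone. Blood was collected 3 h later and aggregation was run ex vivo. Collagen-induced aggregation was read as ΔA/min and ADP-induced aggregation as ΔA. Values are mean ± SD of five animals, with percent inhibition versus vehicle control.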

[5] = tested on: Rattus norvegicus; assay: Duration of inhibition of blood platelet aggregation in rats (ADP) 3 hours after oral administration at dose 10 mg/kg; type: functional; summary of the method: as §1
[6] = tested on: Rattus norvegicus; assay: Ex vivo inhibition of blood platelet aggregation (collagen) in rats at oral dose 10 mg/kg 1 hour before the test; type: functional
[7] = tested on: Rattus norvegicus; assay: Inhibition of blood platelet aggregation in rats (ADP) after intravenous infusion at dose 10 mg/kg after 10 min; type: functional
Summary of the method: (§2)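 Compounds were dissolved in physiological saline and infused continuously through the femoral vein into fed rats under pentobarbital anesthesia, at 1 mg/kg over 15 min or 10 mg/kg over 10 min. Citrated cardiac blood was drawn 15 or 10 min later, and aggregation was measured as in the in vitro test. Collagen was read as ΔA/min and ADP as ΔA. Values are mean ± SD of five animals, as percent inhibition versus control.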

[8] = tested on: Rattus norvegicus; assay: Inhibition of blood platelet aggregation in rats (collagen) after intravenous infusion at dose 10 mg/kg after 10 min; type: functional; summary of the method: as §2
[9] = tested on: Rattus norvegicus; assay: Change in heart rate 1 hour after oral administration at dose 50 mg/kg; type: functional
[10] = tested on: Rattus norvegicus; assay: Change in heart rate 3 hours after oral administration at dose 50 mg/kg; type: functional
[11] = tested on: Rattus norvegicus; assay: Decrease in systolic BP 1 hour after oral administration at dose 50 mg/kg; type: functional
[12] = tested on: Rattus norvegicus; assay: Change in heart rate 5 hours after oral administration at dose 50 mg/kg; type: functional
[13] = tested on: Rattus norvegicus; assay: Decrease in systolic BP 7 hours after oral administration at dose 50 mg/kg; type: functional
[14] = tested on: Rattus norvegicus; assay: Decrease in systolic BP 5 hours after oral administration at dose 50 mg/kg; type: functional
[15] = tested on: Rattus norvegicus; assay: Decrease in systolic BP 2 hours after oral administration at dose 50 mg/kg; type: functional
[16] = tested on: Rattus norvegicus; assay: Change in heart rate 7 hours after oral administration at dose 50 mg/kg; type: functional
[17] = tested on: Rattus norvegicus; assay: Change in heart rate 2 hours after oral administration at dose 50 mg/kg; type: functional
[18] = tested on: Rattus norvegicus; assay: Decrease in systolic BP 3 hours after oral administration at dose 50 mg/kg; type: functional
[19] = tested on: Rattus norvegicus; assay: Duration of inhibition of blood platelet aggregation in rats (collagen) 3 hours after oral administration at dose 10 mg/kg; type: functional; summary of the method: as §1
[20] = tested on: Rattus norvegicus; assay: Ex vivo in vitro inhibition of blood platelet aggregation (ADP) in rats at oral dose 10 mg/kg 1 hour before the tes; type: functional
[21] = tested on: Rattus norvegicus; assay: Ex vivo inhibition of blood platelet aggregation (collagen) in rats at oral dose 10 mg/kg 1 hour before the test; Platelet aggregation could not be measured optically because this compound causes hemolysis; type: functional, organism-based; design: dose 10 mg/kg
[22] = tested on: Rattus norvegicus; assay: Ex vivo in vitro inhibition of blood platelet aggregation (ADP) in rats at oral dose 10 mg/kg 1 hour before the test; Platelet aggregation could not be measured optically because this compound causes hemolysis; type: functional, organism-based; design: dose 10 mg/kg
[23] = tested on: Rattus norvegicus; assay: Inhibition of blood platelet aggregation in rats (ADP) after intravenous infusion at dose 1 mg/kg after 15 min; type: functional; summary of the method: as §2
[24] = tested on: Rattus norvegicus; assay: Inhibition of blood platelet aggregation in rats (collagen) after intravenous infusion at dose 1 mg/kg after 15 min; type: functional; summary of the method: as §2

| SMILES | EC50 [1] [µM] | EC50 [3] [µM] | platelet aggregation [2] | platelet aggregation rate [6] | further results |
| --- | --- | --- | --- | --- | --- |
| O=C1CN2Cc3c(Cl)cc(N4CCCCC4)cc3N=C2N1 | 350 | – | – | – | – |
| O=C1CN2Cc3c(cccc3N3CCCCC3)NC2=N1 | 22.5 | 20 | – | – | – |
| O=C1CN2Cc3cc(N4CCOCC4)ccc3N=C2N1 | 5 | 2 | 0.201 ΔA | 0.154 ΔA/min | platelet aggregation [7]: 0.202 ΔA; platelet aggregation rate [8]: 0.09 ΔA/min |
| O=C1CN2Cc3c(sc4c3CCCC4)N=C2N1 | – | 0.1 | 0.112 ΔA | 0.073 ΔA/min | – |
| O=C1CN2Cc3cc(N4CCOCC4)c(Cl)cc3N=C2N1 | 0.36 | 0.1 | 0.122 ΔA | 0.055 ΔA/min | – |
| CC1CCN(c2ccc3c(c2Cl)CN2CC(=O)NC2=N3)CC1 | 4 | 2.3 | – | – | – |
| Cc1cc2c(cc1N1CCCCC1)NC1=NC(=O)CN1C2 | 220 | – | – | – | – |
| CN(C)c1cccc2c1CN1CC(=O)NC1=N2 | 2.7 | 1.5 | – | – | – |
| CN(C)c1cc2c(cc1Cl)NC1=NC(=O)CN1C2 | 1.1 | 0.44 | 0.15 ΔA | 0.082 ΔA/min | Change in heart rate [9]: 42%; Change in heart rate [10]: 47%; Change in BP [11]: 30 mmHg; Change in heart rate [12]: 46%; Change in BP [13]: 23 mmHg; Change in BP [14]: 28 mmHg; platelet aggregation rate [19]: 0.136 ΔA/min; Change in BP [15]: 27 mmHg; Change in heart rate [16]: 41%; Change in heart rate [17]: 50%; Change in BP [18]: 26 mmHg; platelet aggregation [5]: 0.171 ΔA |
| O=C1CN2Cc3c(ccc(Cl)c3Cl)N=C2N1 [ANAGRELIDE] | – | – | – | 0.067 ΔA/min | platelet aggregation [20]: 0.248 ΔA |
| CNc1ccc2c(c1)CN1CC(=O)NC1=N2 | 24 | – | – | – | – |
| Cc1cc2c(cc1N1CCCCC1)CN1CC(=O)NC1=N2 | 5.4 | 0.58 | – | – | Inhibition [21]: Platelet aggregation could not be measured optically because this compound causes hemolysis; Inhibition [22]: Platelet aggregation could not be measured optically because this compound causes hemolysis |
| O=C1CN2Cc3cc(N4CCCCC4)ccc3N=C2N1 | 3.8 | 0.33 | 0.121 ΔA | 0.068 ΔA/min | Change in heart rate [9]: 27%; Change in heart rate [10]: 27%; Change in BP [11]: 18 mmHg; Change in heart rate [12]: 25%; platelet aggregation [23]: 0.116 ΔA; platelet aggregation rate [24]: 0 ΔA/min; Change in BP [13]: 9 mmHg; Change in BP [14]: 12 mmHg; Change in BP [15]: 12 mmHg; Change in heart rate [16]: 17%; platelet aggregation rate [4]: 0.118 ΔA/min; Change in heart rate [17]: 32%; Change in BP [18]: 12 mmHg; platelet aggregation [5]: 0.158 ΔA |
| Nc1ccc2c(c1)CN1CC(=O)NC1=N2 | 170 | 16 | – | – | – |
| CC1CCN(c2ccc3c(c2)CN2CC(=O)NC2=N3)CC1 | 2.8 | 18 | 0.188 ΔA | 0.122 ΔA/min | – |
| CN1CCN(c2ccc3c(c2Cl)CN2CC(=O)NC2=N3)CC1 | 8 | 3 | 0.189 ΔA | 0.149 ΔA/min | – |
| O=C1CN2Cc3ccc(N4CCCCC4)cc3N=C2N1 | 46 | 8 | – | – | – |
| CC1CCCCN1c1ccc2c(c1)CN1CC(=O)NC1=N2 (stereo not drawn) | 2 | 1.7 | – | 0.145 ΔA/min | platelet aggregation [20]: 0.19 ΔA |

The next lines start with results.

| EC50 [1] [µM] | EC50 [3] [µM] | SMILES | platelet aggregation [2] | platelet aggregation rate [6] | further results |
| --- | --- | --- | --- | --- | --- |
| 0.4 | 0.46 | O=C1CN2Cc3cc(N4CCCCC4)c(Cl)cc3N=C2N1 | 0.137 ΔA | 0.039 ΔA/min | platelet aggregation rate [4]: 0.18 ΔA/min; platelet aggregation [5]: 0.189 ΔA |
| 2.6 | 1.9 | O=C1CN2Cc3cc(N4CCCC4)ccc3N=C2N1 | – | – | – |
| 5.6 | 1.3 | CCN(CC)c1ccc2c(c1Cl)CN1CC(=O)NC1=N2 | 0.201 ΔA | 0.041 ΔA/min | – |
| 7 | 1.2 | CN(C)c1ccc2c(c1Cl)CN1CC(=O)NC1=N2 | 0.098 ΔA | 0.019 ΔA/min | Change in heart rate [9]: 46%; platelet aggregation [7]: 0.208 ΔA; Change in heart rate [10]: 43%; Change in BP [11]: 45 mmHg; Change in heart rate [12]: 41%; Change in BP [13]: 34 mmHg; Change in BP [14]: 36 mmHg; Change in BP [15]: 43 mmHg; Change in heart rate [16]: 38%; platelet aggregation rate [8]: 0 ΔA/min; Change in heart rate [17]: 46%; Change in BP [18]: 35 mmHg |
| 26 | – | CN(Cc1ccccc1)c1ccc2c(c1)CN1CC(=O)NC1=N2 | – | – | – |
| 3 | 2.7 | O=C1CN2Cc3c(ccc(N4CCCC4)c3Cl)NC2=N1 | – | – | – |
| 290 | – | CN(C)c1cc(Cl)c2c(c1)NC1=NC(=O)CN1C2 | – | – | – |
| 7.9 | 1.2 | O=C1CN2Cc3c(ccc(N4CCCCC4)c3Cl)NC2=N1 | – | – | – |
| 5.4 | 1.4 | CN(C)c1ccc2c(c1)CN1CC(=O)NC1=N2 | 0.193 ΔA | 0.071 ΔA/min | platelet aggregation [23]: 0.142 ΔA; platelet aggregation rate [24]: 0.058 ΔA/min; platelet aggregation rate [4]: 0.154 ΔA/min; platelet aggregation [5]: 0.16 ΔA |
| 96 | – | O=C1CN2Cc3ccc(N4CCOCC4)cc3N=C2N1 | – | – | – |
| 4 | 1.4 | CC1CCCCN1c1ccc2c(c1Cl)CN1CC(=O)NC1=N2 (stereo not drawn) | – | – | – |
